In ChEMBL document CHEMBL2321827, “Allopregnanolone and pregnanolone analogues modified in the C ring: synthesis and activity” (J Med Chem, 2013):

What was measured:
Assay type in all cases: cell-based
Cerebral cortex neuron [1] = test: Stimulation of [3H]flunitrazepam binding to GABA type A receptor in mouse primary cortical neurons at 100 uM after 30 mins by liquid scintillation counting analysis relative to allopregnanolone
How it was run: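 Intact E16 mouse cortical neurons cultured 7–9 days, washed in HEPES pH 7.3, then incubated 30 min at 25 °C with 1.3–2.0 nM [3H]flunitrazepam and 100 μM compound in triplicate. Nonspecific binding was defined with 20 μM diazepam and radioactivity counted by scintillation. Binding increase is given as % of the maximal effect of 60 μM allopregnanolone, mean ± sd, n = 2–4.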

[2] = Stimulation of [3H]flunitrazepam binding to GABA type A receptor in mouse primary cortical neurons after 30 mins by liquid scintillation counting analysis; conditions: cerebral cortex neuron
How it was run: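 Cortical neurons from E16 mouse embryos, cultured 7–9 days with FUdR/uridine against glia, then washed in HEPES buffer pH 7.3. Intact cells were incubated with 1.3–2.0 nM [3H]flunitrazepam and compound (1 nM–300 μM, ≥6 concentrations, triplicate, final DMSO 100 μM) for 30 min at 25 °C. Nonspecific binding used 20 μM diazepam. EC50 came from a sigmoid fit, mean ± sd, n = 2–4.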

Cerebral cortex neuron [3] = test: Stimulation of [3H]flunitrazepam binding to GABA type A receptor in primary cortical neurons relative to allopregnanolone

Row | Structure (SMILES) | Emax (Cerebral cortex neuron [1]) [%] | EC50 [2] [µM] | Activity (Cerebral cortex neuron [3]) [%]
1 | CC(=O)N[C@@H]1C[C@H]2[C@@H](CC[C@H]3C[C@H](O)CC[C@@]32C)[C@@H]2CC[C@H](C(C)=O)[C@@]12C | 0 | > 100 | –
2 | CC(=O)[C@H]1CC[C@H]2[C@@H]3CC[C@@H]4C[C@H](O)CC[C@]4(C)[C@H]3C(=O)C[C@]12C [RENANOLONE] | 42 | 94 | –
3 | CC(=O)[C@H]1CC[C@H]2[C@@H]3CC[C@@H]4C[C@H](O)CC[C@]4(C)[C@H]3[C@H](O)C[C@]12C | 43 | 71 | –
4 | CC(=O)[C@H]1CC[C@H]2[C@@H]3CC[C@@H]4C[C@H](O)CC[C@]4(C)[C@H]3[C@@H](C)C[C@]12C | 71 | 14 | –
5 | CC(=O)[C@H]1CC[C@H]2[C@@H]3CC[C@H]4C[C@H](O)CC[C@]4(C)[C@H]3[C@H](O)C[C@]12C | 28 | > 300 | –
6 | CC(=O)[C@H]1CC[C@H]2[C@@H]3CC[C@H]4C[C@H](O)CC[C@]4(C)[C@H]3C[C@@H](O)[C@]12C | 28 | 173 | –
7 | C#C[C@]1(O)C[C@]2(C)[C@@H](C(C)=O)CC[C@H]2[C@@H]2CC[C@H]3C[C@H](O)CC[C@]3(C)[C@H]21 | 87 | 32 | –
8 | CC(=O)[C@H]1CC[C@H]2[C@@H]3CC[C@H]4C[C@H](O)CC[C@]4(C)[C@H]3C(=O)C[C@]12C [ALFAXALONE] | 92 | 4.6 | –
9 | CC(=O)[C@H]1CC[C@H]2[C@@H]3CC[C@H]4C[C@H](O)CC[C@]4(C)[C@H]3[C@@H](O)C[C@]12C | 117 | 32 | –
10 | CC(=O)[C@H]1CC[C@H]2[C@@H]3CC[C@H]4C[C@H](O)CC[C@]4(C)[C@H]3[C@@H](C)C[C@]12C | 97 | 8 | –
11 | CC(=O)[C@H]1CC[C@H]2[C@@H]3CC[C@H]4C[C@H](O)CC[C@]4(C)[C@H]3C=C[C@]12C | 67 | 7.4 | –
12 | CC(=O)[C@H]1CC[C@H]2[C@@H]3CC[C@@H]4C[C@H](O)CC[C@]4(C)C3=C(C)C[C@]12C | 97 | 3 | –
13 | CC(=O)[C@H]1CC[C@H]2[C@@H]3CC[C@H]4C[C@H](O)CC[C@]4(C)[C@H]3C[C@@H](N)[C@]12C | 0 | > 300 | –
14 | C=C1C[C@]2(C)[C@@H](C(C)=O)CC[C@H]2[C@@H]2CC[C@@H]3C[C@H](O)CC[C@]3(C)[C@@H]12 | 28 | 37.5 | –
15 | C#C[C@@]1(O)CC[C@@]2(C)[C@H](CC[C@H]3[C@@H]4CC[C@H](C(C)=O)[C@@]4(C)C[C@@](O)(C#C)[C@@H]32)C1 | 61 | 75 | –
16 | CC(=O)[C@H]1CC[C@H]2[C@@H]3CC[C@H]4C[C@H](N)CC[C@]4(C)[C@H]3CC[C@]12C | – | – | 56
17 | C=C1C[C@]2(C)[C@@H](C(C)=O)CC[C@H]2[C@@H]2CC[C@H]3C[C@H](O)CC[C@]3(C)[C@@H]12 | 102 | 1.2 | –
18 | CC(=O)[C@H]1CC[C@H]2[C@@H]3CC[C@H]4C[C@H](O)CC[C@]4(C)[C@H]3[C@H](N)C[C@]12C | 45 | 154 | –
19 | C#C[C@]1(O)C[C@]2(C)[C@@H](C(C)=O)CC[C@H]2[C@@H]2CC[C@@H]3C[C@H](O)CC[C@]3(C)[C@H]21 | 91 | 14 | –
20 | CC(=O)[C@H]1CC[C@H]2[C@@H]3CC[C@H]4C[C@H](O)CC[C@]4(C)[C@H]3[C@@H]3O[C@@H]3[C@]12C | 9 | > 300 | –
21 | CC(=O)[C@H]1CC[C@H]2[C@@H]3CC[C@@H]4C[C@H](O)CC[C@]4(C)[C@H]3[C@@H](O)C[C@]12C | 25 | > 300 | –
22 | CC(=O)[C@H]1CC[C@H]2[C@@H]3CC[C@H]4C[C@H](O)CC[C@]4(C)[C@H]3C[C@H](O)[C@]12C | 60 | 46 | –
23 | CC(=O)[C@H]1CC[C@H]2[C@@H]3CC[C@@H]4C[C@H](O)CC[C@]4(C)[C@H]3[C@](O)(C#Cc3ccccc3)C[C@]12C | 116 | 1.2 | –
24 | CC(=O)[C@H]1CC[C@H]2[C@@H]3CC[C@H]4C[C@H](O)CC[C@]4(C)[C@H]3[C@@H](N)C[C@]12C | 140 | 5.9 | –
25 | CC(=O)[C@H]1CC[C@H]2[C@@H]3CC[C@@H]4C[C@@](O)(C#Cc5ccccc5)CC[C@]4(C)[C@H]3[C@](O)(C#Cc3ccccc3)C[C@]12C | 0 | > 100 | –
